Calls of active or inactive are those of the source. The calls are words filed in the database; no cut-off is given here.
Tests used:
PtK2 [1] = assay: Induction of oxidative stress in potoroo PtK2 cells assessed as change in microtubular network after 24 hrs by immunofluorescence microscopic analysis; format: functional, cell-based; settings: Potorous tridactylus
In short: (§1)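 PtK2 cells were grown on coverslips and treated once semi-confluent, for 24 h. Cells were fixed with 3.7% paraformaldehyde followed by 0.1% Triton X-100, or with cold methanol/acetone 50:50. Primary and secondary antibodies were applied for 45 min each: anti-GRP94 for ER, anti-α-tubulin. Actin was stained with phalloidin and nuclei with DAPI. Imaging was by fluorescence microscopy with a CCD camera.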

Saccharomyces cerevisiae [2] = assay: Growth inhibition of GSH2-deficient Saccharomyces cerevisiae YOL049W mutant at 20 ug/disc after 24 to 48 hrs by agar diffusion assay; format: functional; settings: read-out: DIZ
In short: (§2)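 S. cerevisiae deletion mutants or wild type grown on YPD, seeded into liquid agar medium at an optical density of 0.1. 6 mm paper discs soaked with methanolic compound solution were placed on the plates and incubated at 30 °C. Growth was checked after 1 and 2 days, and the inhibition zone diameter was recorded in mm.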

SNB-19 = assay: Cytotoxicity against human SNB19 cells; format: functional; settings: for TGI: read-out: pTGI (converted)
[3] = Cytotoxicity against human 786-O cells; format: functional; settings: for GI50 / LC50: 786-0; for TGI: 786-0, read-out: pTGI (converted)
CAKI-1 = assay: Cytotoxicity against human Caki1 cells; format: functional; settings: for TGI: read-out: pTGI (converted)
Saccharomyces cerevisiae [4] = assay: Growth inhibition of POS5-deficient Saccharomyces cerevisiae YPL188W mutant at 20 ug/disc after 24 to 48 hrs by agar diffusion assay; format: functional; settings: read-out: DIZ; in short: as §2
SK-OV-3 = assay: Cytotoxicity against human SKOV3 cells; format: functional; settings: for TGI: read-out: pTGI (converted)
MOLT-4 = assay: Cytotoxicity against human MOLT4 cells; format: functional; settings: for TGI: read-out: pTGI (converted)
CCRF-CEM = assay: Cytotoxicity against human CCRF-CEM cells; format: functional
OVCAR-4 = assay: Cytotoxicity against human OVCAR4 cells; format: functional; settings: for TGI: read-out: pTGI (converted)
NCI-H226 = assay: Cytotoxicity against human NCI-H226 cells; format: functional; settings: for CC50: read-out: pLC50 (the source's name) (converted); for TGI: read-out: pTGI (converted)
PtK2 [5] = assay: Induction of oxidative stress in potoroo PtK2 cells assessed as change in cell morphology after 24 hrs by immunofluorescence microscopic analysis; format: functional, cell-based; settings: Potorous tridactylus; in short: as §1
PtK2 [6] = assay: Induction of oxidative stress in potoroo PtK2 cells assessed as reduction in cell adhesion after 24 hrs by immunofluorescence microscopic analysis; format: functional, cell-based; settings: Potorous tridactylus; in short: as §1
Saccharomyces cerevisiae [7] = assay: Growth inhibition of WSC4-deficient Saccharomyces cerevisiae YHL028W mutant at 20 ug/disc 24 to 48 hrs by agar diffusion assay; format: functional; settings: read-out: DIZ; in short: as §2
NCI-H522 = assay: Cytotoxicity against human NCI-H522 cells; format: functional; settings: for TGI: read-out: pTGI (converted)
Saccharomyces cerevisiae [8] = assay: Growth inhibition of SOD2-deficient Saccharomyces cerevisiae YHR008C mutant at 20 ug/disc 24 to 48 hrs by agar diffusion assay; format: functional; settings: read-out: DIZ; in short: as §2
A498 = assay: Cytotoxicity against human A498 cells; format: functional; settings: for TGI: read-out: pTGI (converted)
UACC-257 = assay: Cytotoxicity against human UACC257 cells; format: functional
PtK2 [9] = assay: Induction of oxidative stress in potoroo PtK2 cells assessed as hole in the endoplasmic reticulum after 24 hrs by immunofluorescence microscopic analysis; format: functional, cell-based; settings: Potorous tridactylus; in short: as §1
Saccharomyces cerevisiae [10] = assay: Growth inhibition of RCK1-deficient Saccharomyces cerevisiae YGL158W mutant at 20 ug/disc after 24 to 48 hrs by agar diffusion assay; format: functional; settings: read-out: DIZ; in short: as §2
NCI/ADR-RES = assay: Cytotoxicity against human NCI/ADR-RES cells; format: functional; settings: for CC50: read-out: pLC50 (the source's name) (converted); for TGI: read-out: pTGI (converted)
MCF7 = assay: Cytotoxicity against human MCF7 cells; format: functional; settings: for TGI: read-out: pTGI (converted)
OVCAR-8 = assay: Cytotoxicity against human OVCAR8 cells; format: functional; settings: for TGI: read-out: pTGI (converted)
KM12 = assay: Cytotoxicity against human KM12 cells; format: functional; settings: for TGI: read-out: pTGI (converted)
IGROV-1 = assay: Cytotoxicity against human IGROV1 cells; format: functional; settings: for TGI: read-out: pTGI (converted)
SF-268 = assay: Cytotoxicity against human SF268 cells; format: functional; settings: for TGI: read-out: pTGI (converted)
Saccharomyces cerevisiae [11] = assay: Growth inhibition of COX17-deficient Saccharomyces cerevisiae YLL009C mutant at 20 ug/disc after 24 to 48 hrs by agar diffusion assay; format: functional; settings: read-out: DIZ; in short: as §2
Saccharomyces cerevisiae [12] = assay: Growth inhibition of UFD2-deficient Saccharomyces cerevisiae YDL190C mutant at 20 ug/disc after 24 to 48 hrs by agar diffusion assay; format: functional; settings: read-out: DIZ; in short: as §2
[13] = Cytotoxicity against human PHF cells after 24 hrs by MTT assay; format: cell-based
In short: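 MTT assay. Cells were seeded at 50,000 cells/mL in medium with 10% fetal calf serum and grown for two days at 37 °C, 10% CO2. Serial dilutions of compound were then added for 24 h. MTT was added (final 0.5 mg/mL) for 2 h, and the formazan was pelleted, washed, dissolved in isopropanol with 0.4% HCl and read at 590 nm. IC50 is the concentration giving 50% of untreated-control absorbance, taken from dose-response curves; mean of two parallel experiments.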

EKVX = assay: Cytotoxicity against human EKVX cells; format: functional; settings: for TGI: read-out: pTGI (converted)
Saccharomyces cerevisiae [14] = assay: Growth inhibition of wild type Saccharomyces cerevisiae BY4741 at 20 ug/disc after 24 to 48 hrs by agar diffusion assay; format: functional; settings: read-out: DIZ; in short: as §2
ACHN = assay: Cytotoxicity against human ACHN cells; format: functional; settings: for TGI: read-out: pTGI (converted)
Malme-3M = assay: Cytotoxicity against human MALME-3M cells; format: functional; settings: for TGI: read-out: pTGI (converted)
MDA-MB-231 = assay: Cytotoxicity against human MDA-MB-231 cells; format: functional; settings: for TGI: read-out: pTGI (converted)
PtK2 [15] = assay: Induction of oxidative stress in potoroo PtK2 cells assessed as reduction in actin stress fibres after 24 hrs by immunofluorescence microscopic analysis; format: functional, cell-based; settings: Potorous tridactylus; in short: as §1
SK-MEL-2 = assay: Cytotoxicity against human SK-MEL-2 cells; format: functional; settings: for TGI: read-out: pTGI (converted)
Saccharomyces cerevisiae [16] = assay: Growth inhibition of SOD1-deficient Saccharomyces cerevisiae YJR104C mutant at 20 ug/disc after 24 to 48 hrs by agar diffusion assay; format: functional; settings: read-out: DIZ; in short: as §2
SR = assay: Cytotoxicity against human SR cells; format: functional
DU-145 = assay: Cytotoxicity against human DU145 cells; format: functional

## CC1=C(SCCC(=O)OC(C[Se]C2=C(C)C(=O)c3ccccc3C2=O)C(=O)NCCCCCC(=O)OCc2ccccc2)C(=O)c2ccccc2C1=O (configuration not stated)
PtK2 [1]
  Activity: inactive
Saccharomyces cerevisiae [2]
  zone of inhibition at 20 µg/disc: 10 mm
SNB-19
  GI50: 3.8 µM
  LC50: 40.7 µM
  TGI: 14.1 µM
[3]
  GI50: 4.68 µM
  LC50: 38 µM
  TGI: 14.1 µM
CAKI-1
  GI50: 6.92 µM
  LC50: 51.3 µM
  TGI: 21.4 µM
Saccharomyces cerevisiae [4]
  zone of inhibition at 20 µg/disc: 10 mm
SK-OV-3
  GI50: 7.08 µM
  LC50: 44.7 µM
  TGI: 19.5 µM
MOLT-4
  GI50: 4.07 µM
  LC50: > 100 µM
  TGI: > 100 µM
CCRF-CEM
  GI50: 2.82 µM
  LC50: > 100 µM
CCRF-CEM; read-out: pTGI
  TGI: > 100 µM
OVCAR-4
  GI50: 12.3 µM
  LC50: 51.3 µM
  TGI: 25.1 µM
NCI-H226
  GI50: 19.5 µM
  CC50: > 100 µM
  TGI: 51.3 µM
PtK2 [5]
  Activity: Active
PtK2 [6]
  Activity: Active
Saccharomyces cerevisiae [7]
  zone of inhibition at 20 µg/disc: 16 mm
NCI-H522
  GI50: 3.98 µM
  LC50: 44.7 µM
  TGI: 15.1 µM
Saccharomyces cerevisiae [8]
  zone of inhibition at 20 µg/disc: 15 mm
A498
  GI50: 12 µM
  LC50 (50% lethal concentration): > 100 µM
  TGI: > 100 µM
UACC-257
  GI50: 3.47 µM
  LC50: 34.7 µM
UACC-257; read-out: pTGI (converted)
  TGI: 10 µM
PtK2 [9]
  Activity: Active
Saccharomyces cerevisiae [10]
  zone of inhibition at 20 µg/disc: 10 mm
NCI/ADR-RES
  GI50: 4.57 µM
  CC50: 81.3 µM
  TGI: 18.2 µM
MCF7
  GI50: 4.79 µM
  LC50: > 100 µM
  TGI: 29.5 µM
OVCAR-8
  GI50: 4.17 µM
  LC50: 50.1 µM
  TGI: 15.1 µM
KM12
  GI50: 1.41 µM
  LC50: 13.8 µM
  TGI: 4.07 µM
IGROV-1
  GI50: 2.14 µM
  LC50 (concentration killing 50% of cells): 53.7 µM
  TGI: 14.5 µM
SF-268
  GI50: 7.41 µM
  LC50: 44.7 µM
  TGI: 20 µM
Saccharomyces cerevisiae [11]
  zone of inhibition at 20 µg/disc: 11 mm
Saccharomyces cerevisiae [12]
  zone of inhibition at 20 µg/disc: 0 mm
[13]
  IC50: 5 µM
EKVX
  GI50: 3.63 µM
  LC50: 58.9 µM
  TGI: 17.8 µM
Saccharomyces cerevisiae [14]
  zone of inhibition at 20 µg/disc: 0 mm
ACHN
  GI50: 12 µM
  LC50: 63.1 µM
  TGI: 27.5 µM
Malme-3M
  GI50: 2.09 µM
  LC50: 56.2 µM
  TGI: 6.92 µM
MDA-MB-231
  GI50: 6.76 µM
  LC50: 55 µM
  TGI: 21.9 µM
PtK2 [15]
  Activity: Active
SK-MEL-2
  GI50: 5.5 µM
  LC50: 52.5 µM
  TGI: 19.1 µM
Saccharomyces cerevisiae [16]
  zone of inhibition at 20 µg/disc: 16 mm

## CC1=C([Se]CC(OC(=O)[C@@H](CSSC(C)(C)C)NC(=O)C(C)(C)C)C(=O)NCCCCCC(=O)OCc2ccccc2)C(=O)c2ccccc2C1=O (some centres not stated)
Saccharomyces cerevisiae [2]
  zone of inhibition at 20 µg/disc: 0 mm
SNB-19
  GI50: 1.1 µM
  LC50: 6.03 µM
  TGI: 2.57 µM
[3]
  GI50: 2.09 µM
  LC50: 6.31 µM
  TGI: 3.63 µM
CAKI-1
  GI50: 2.19 µM
  LC50: 9.33 µM
  TGI: 4.57 µM
Saccharomyces cerevisiae [4]
  zone of inhibition at 20 µg/disc: 0 mm
SK-OV-3
  GI50: 1.55 µM
  LC50: 5.5 µM
  TGI: 2.95 µM
MOLT-4
  GI50: 3.24 µM
  LC50: > 100 µM
  TGI: 9.55 µM
OVCAR-4
  GI50: 1.58 µM
  LC50: 5.62 µM
  TGI: 2.95 µM
NCI-H226
  GI50: 2.34 µM
  CC50: 9.12 µM
  TGI: 4.68 µM
Saccharomyces cerevisiae [7]
  zone of inhibition at 20 µg/disc: 14 mm
NCI-H522
  GI50: 1.7 µM
  LC50: 6.17 µM
  TGI: 3.24 µM
Saccharomyces cerevisiae [8]
  zone of inhibition at 20 µg/disc: 0 mm
A498
  GI50: 1.62 µM
  LC50 (50% lethal concentration): 56.2 µM
  TGI: 4.79 µM
Saccharomyces cerevisiae [10]
  zone of inhibition at 20 µg/disc: 0 mm
NCI/ADR-RES
  GI50: 3.39 µM
  CC50: > 100 µM
  TGI: 11.5 µM
MCF7
  GI50: 3.02 µM
  LC50: 50.1 µM
  TGI: 9.77 µM
OVCAR-8
  GI50: 2 µM
  LC50: 7.08 µM
  TGI: 3.8 µM
KM12
  GI50: 1.78 µM
  LC50: 6.76 µM
  TGI: 3.47 µM
IGROV-1
  GI50: 1.91 µM
  LC50 (concentration killing 50% of cells): 7.08 µM
  TGI: 3.63 µM
SF-268
  GI50: 1.91 µM
  LC50: 6.46 µM
  TGI: 3.55 µM
Saccharomyces cerevisiae [11]
  zone of inhibition at 20 µg/disc: 0 mm
Saccharomyces cerevisiae [12]
  zone of inhibition at 20 µg/disc: 0 mm
[13]
  IC50: 4 µM
SR
  GI50: 3.8 µM
  LC50: > 100 µM
SR; read-out: pTGI (converted)
  TGI: 18.6 µM
DU-145
  GI50: 2.14 µM
  LC50: 9.55 µM
DU-145; read-out: pTGI (converted)
  TGI: 4.47 µM
EKVX
  GI50: 2.24 µM
  LC50: > 100 µM
  TGI: 5.37 µM
Saccharomyces cerevisiae [14]
  zone of inhibition at 20 µg/disc: 0 mm
ACHN
  GI50: 2.14 µM
  LC50: 14.5 µM
  TGI: 4.9 µM
Malme-3M
  GI50: 2.51 µM
  LC50: 13.5 µM
  TGI: 5.13 µM
MDA-MB-231
  GI50: 1.91 µM
  LC50: 9.33 µM
  TGI: 4.27 µM
SK-MEL-2
  GI50: 2.24 µM
  LC50: 39.8 µM
  TGI: 5.01 µM
Saccharomyces cerevisiae [16]
  zone of inhibition at 20 µg/disc: 12 mm

From ChEMBL document CHEMBL2177069, “Novel peptidomimetic compounds containing redox active chalcogens and quinones as potential anticancer agents” (Eur J Med Chem, 2012)
